Measurements reported in ChEMBL document CHEMBL5543124, “Lead Compound Development of SRC-3 Inhibitors with Improved Pharmacokinetic Properties and Anticancer Efficacy” (J Med Chem, 2024).
Activity calls are given as the source filed them. The rule behind the calls is not given here.

Key:
[1] = Cytotoxicity against CD-1 mouse Primary hepatocyte assessed as inhibition of cell growth incubated for 72 hrs by MTT assay; type: toxicity, cell-based; conditions: primary hepatocytes
[2] = Tmax in CD-1 mouse at 10 mg/kg,po administration measured upto 48 hrs by LC-MS/MS analysis; type: ADME, organism-based; conditions: in vivo
Summary of the method: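 Male ICR mice (n=3) dosed by oral gavage at 10 mg/kg from a 1 mg/mL solution in 20% DMSO/16% PEG/4% dextrose in PBS. Tail-vein blood (10 μL) drawn at 15 and 30 min and at 1, 2, 4, 8, 24 and 48 h. Plasma quantified by LC-MS/MS against calibration standards. Parameters from non-compartmental extravascular model.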

[3] = Antitumor activity against human Panc-1-Luc cells orthotopically xenografted in SCID mouse assessed as reduction in tumor weight at 10 mg/kg,ip administration once daily for 63 days by weighing harvested tumors; conditions: time 63 day
MDA-PCa-118b = experiment: Antitumor activity against patient derived MDA-PCa-118b cells xenografted in SCID mouse assessed as reduction in tumor burden in femur at 10 mg/kg,ip administration measured after 4 weeks by hematoxylin and eosin staining based analysis; type: functional, organism-based; conditions: Homo sapiens
Summary of the method: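 AR-PDX 118b cells (1×10^5) injected via intra-femoral artery in male SCID mice (8–9 weeks). After 2 weeks, 10 mg/kg/day ip or vehicle for 4 weeks (n = 9/group). X-ray imaging every two weeks. At the end, femurs CT-scanned (5 per group) with 3D-reconstruction tumor size, and H&E histology used for tumor/femur area ratio.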

PANC-1 [4] = experiment: Cytotoxicity against human PANC-1 cells assessed as inhibition of cell growth incubated for 72 hrs by MTT assay; type: functional, cell-based; conditions: PANC-1, 72 h
Summary of the method: (§1)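 Cells seeded and grown to 70–80% confluence, then exposed for 72 h to a titration series (0.2–1000 nM). Viability read by MTT relative to untreated cells, with 6 replicates per concentration. IC50 fitted with a Hill-slope model.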

[5] = Cmax in CD-1 mouse at 10 mg/kg,po administration measured upto 48 hrs by LC-MS/MS analysis; type: ADME, organism-based; conditions: in vivo
Summary of the method: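 Oral gavage in ICR male mice (n = 3); dosing solution 1 mg/mL in 20% DMSO, 16% PEG, 4% dextrose in PBS. Tail-vein blood (10 μL) taken at 15, 30 min and 1, 2, 4, 8, 24, 48 h. Plasma quantified by LC-MS/MS against a 0.5–1000 ng/mL calibration; parameters from a non-compartmental extravascular model.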

[6] = target: Nuclear receptor coactivator 3 (Homo sapiens) (UniProt Q9Y6Q9); experiment: Inhibition of recombinant His-tagged SRC-3 (unknown origin) expressed in baculovirus assessed as reduction in recruitment of SRC-3 in ER complex at 0.15 uM incubated for 30 mins by pull-down based western blotting analysis
Summary of the method: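 Purified baculovirus-expressed His-SRC-3-flag (0.1 μg) preincubated with compound or vehicle for 30 min on ice. Then 0.1 μg recombinant ERα and His-p300 plus ERE-containing DNA oligo and 1 μM 17β-estradiol added, 1 h on ice. ER complexes immunoprecipitated with anti-ERα antibody; SRC-3 and p300 detected by western blot.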

[7] = Stability in human plasma incubated upto 150 mins; type: ADME, cell-free; conditions: 2.5 h
[8] = Tmax in CD-1 mouse at 1 mg/kg,iv administration measured upto 48 hrs by LC-MS/MS analysis; type: ADME, organism-based; conditions: in vivo
Summary of the method: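 Male ICR mice (n=3, 6 weeks) given 1 mg/kg i.v. from a 0.5 mg/mL solution in 20% DMSO/16% PEG/4% dextrose in PBS. Tail-vein blood (10 μL) drawn at 2, 5, 15 and 30 min and at 1, 2, 4, 8, 24 and 48 h. Plasma quantified by LC-MS/MS against 0.5–1000 ng/mL calibration standards with QC samples. Parameters from non-compartmental analysis.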

[9] = Cytotoxicity against human MPANC96 cells assessed as inhibition of cell growth incubated for 72 hrs by MTT assay; type: functional, cell-based; conditions: MPANC96, 72 h; summary of the method: as §1
PANC-1 [10] = experiment: Cytotoxicity against SiRNA mediated SRC-3.1 knockdown human PANC-1 cells assessed as inhibition of cell growth incubated for 72 hrs by MTT assay; type: functional, cell-based; conditions: PANC-1, 72 h
Summary of the method: (§2)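 PANC-1 cells with stable lentiviral shRNA knockdown of SRC-3 or control shRNA; SRC-3 levels checked by western blot. Cells treated with a dose series for 72 h and viability read by MTT.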

[11] = Half life in CD-1 mouse at 1 mg/kg,iv administration measured upto 48 hrs by LC-MS/MS analysis; type: ADME, organism-based; conditions: in vivo
Summary of the method: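 Single intravenous bolus in ICR male mice (n = 3, 6 weeks); dosing solution 0.5 mg/mL in 20% DMSO, 16% PEG, 4% dextrose in PBS. Tail-vein blood (10 μL) taken at 2, 5, 15, 30 min and 1, 2, 4, 8, 24, 48 h. Plasma quantified by LC-MS/MS against a 0.5–1000 ng/mL calibration; parameters from non-compartmental analysis.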

PANC-1 [12] = experiment: Cytotoxicity against […] SRC-3.2 knockdown human PANC-1 cells assessed as inhibition of cell growth incubated for 72 hrs by MTT assay; type: functional, cell-based; conditions: PANC-1, 72 h; summary of the method: as §2
PANC-1 [13] = experiment: Cytotoxicity against human PANC-1 cells mediated with siRNA control assessed as inhibition of cell growth incubated for 72 hrs by MTT assay; type: functional, cell-based; conditions: PANC-1, 72 h; summary of the method: as §2
Panc-1-Luc = experiment: Antitumor activity against human Panc-1-Luc cells orthotopically xenografted in SCID mouse assessed as reduction in tumor growth at 10 mg/kg,ip administration once daily for 63 days; type: functional, organism-based; conditions: time 63.0 day
Summary of the method: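 Panc-1-Luc cells (0.5×10^6) implanted orthotopically in pancreas of male SCID mice (8 weeks). Mice randomized by luciferase imaging (n = 5/group); from day 8 given 10 mg/kg or vehicle daily. Tumor measured weekly by luciferase imaging and calipers (length × width²/2), body weight weekly; tumors harvested at day 63.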

MCF7 = experiment: Cytotoxicity against human MCF7 cells assessed as inhibition of cell growth incubated for 72 hrs by MTT assay; type: functional, cell-based; conditions: MCF7, 72 h

Chain of Nuclear receptor coactivator 3 (Homo sapiens) (Q9Y6Q9 2-1424 limits assumed): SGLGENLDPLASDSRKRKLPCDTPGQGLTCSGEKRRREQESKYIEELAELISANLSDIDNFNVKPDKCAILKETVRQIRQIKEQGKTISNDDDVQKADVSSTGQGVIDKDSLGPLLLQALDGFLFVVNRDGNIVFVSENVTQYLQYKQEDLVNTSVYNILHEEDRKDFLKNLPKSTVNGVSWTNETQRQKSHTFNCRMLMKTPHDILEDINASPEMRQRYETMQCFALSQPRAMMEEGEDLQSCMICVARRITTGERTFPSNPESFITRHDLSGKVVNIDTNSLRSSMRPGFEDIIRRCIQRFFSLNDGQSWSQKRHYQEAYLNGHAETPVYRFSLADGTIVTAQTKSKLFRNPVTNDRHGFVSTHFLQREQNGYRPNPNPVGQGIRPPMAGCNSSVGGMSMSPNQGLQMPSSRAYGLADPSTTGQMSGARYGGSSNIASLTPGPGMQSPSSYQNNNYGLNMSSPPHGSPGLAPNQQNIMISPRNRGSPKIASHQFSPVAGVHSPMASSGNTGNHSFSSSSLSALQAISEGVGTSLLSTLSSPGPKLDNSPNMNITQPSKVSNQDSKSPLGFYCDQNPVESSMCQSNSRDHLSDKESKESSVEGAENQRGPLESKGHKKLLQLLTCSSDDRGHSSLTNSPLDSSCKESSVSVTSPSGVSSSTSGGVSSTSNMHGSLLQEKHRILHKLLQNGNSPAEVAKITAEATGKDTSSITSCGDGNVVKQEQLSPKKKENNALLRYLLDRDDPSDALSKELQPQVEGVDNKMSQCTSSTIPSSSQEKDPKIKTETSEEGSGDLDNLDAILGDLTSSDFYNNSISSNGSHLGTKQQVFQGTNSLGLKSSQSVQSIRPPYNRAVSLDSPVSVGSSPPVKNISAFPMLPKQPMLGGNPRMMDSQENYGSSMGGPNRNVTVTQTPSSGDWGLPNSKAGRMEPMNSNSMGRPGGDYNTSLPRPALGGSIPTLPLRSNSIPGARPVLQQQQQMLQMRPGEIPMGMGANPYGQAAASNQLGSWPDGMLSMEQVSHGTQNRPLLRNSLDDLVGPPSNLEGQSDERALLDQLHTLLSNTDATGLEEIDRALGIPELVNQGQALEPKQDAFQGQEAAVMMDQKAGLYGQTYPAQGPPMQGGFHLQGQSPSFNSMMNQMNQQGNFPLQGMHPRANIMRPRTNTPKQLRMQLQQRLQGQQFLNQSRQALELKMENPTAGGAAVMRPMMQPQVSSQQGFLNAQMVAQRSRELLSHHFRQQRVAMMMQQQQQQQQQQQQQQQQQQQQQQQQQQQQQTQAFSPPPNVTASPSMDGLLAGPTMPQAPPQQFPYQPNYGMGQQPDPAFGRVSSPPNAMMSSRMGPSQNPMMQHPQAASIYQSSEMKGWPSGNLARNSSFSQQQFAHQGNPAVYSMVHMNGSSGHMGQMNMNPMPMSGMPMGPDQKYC

Tmax [2]: 15 min
Cmax [5]: 217 ng/mL
inhibition [6]: Active
Stability [7]: Stable
Tmax [8]: 1.98 min
t1/2 [11]: 1350 min
SMILES: C/C(=N\N=c1/[nH]c2cc(F)c(F)cc2n1C)c1ccc(F)cn1
IC50 at 72 h [1]: > 1000 nM
Activity [3]: 0.22 g
Activity (MDA-PCa-118b): Active
IC50 (PANC-1 [4]): 29 nM
IC50 [9]: 28 nM
IC50 (PANC-1 [10]): 147 nM
IC50 (PANC-1 [12]): 119 nM
IC50 (PANC-1 [13]): 25.2 nM
Activity (Panc-1-Luc): Active
IC50 (MCF7): 3.4 nM
